In paper PMC8861878 (The Journal of pharmacy and pharmacology, 2020):

Tests used:
[1] = Glucuronidation of isobavachin by MLM, enzyme kinetics; assay type: in vitro ADME, mice
[2] = intragastric administration of Psoraleae Fructus extracts (1.2 g/kg); cited from earlier work
CYP2C9 = CYP2C9 (Homo sapiens, UniProt P11712); assay: Inhibition of CYP2C9; assay type: in vitro ADME
CYP2C19 = CYP2C19 (Homo sapiens, UniProt P33261); assay: Inhibition of CYP2C19; assay type: in vitro ADME
UGT1A8 = target: T1, UGT1A8 (Homo sapiens, UniProt Q9HAW9); assay: Glucuronidation of isobavachin by recombinant UGT1A8, enzyme kinetics; assay type: in vitro ADME; conditions: formation of G1, substrate inhibition model
T1 sequence (Q9HAW9 26-530): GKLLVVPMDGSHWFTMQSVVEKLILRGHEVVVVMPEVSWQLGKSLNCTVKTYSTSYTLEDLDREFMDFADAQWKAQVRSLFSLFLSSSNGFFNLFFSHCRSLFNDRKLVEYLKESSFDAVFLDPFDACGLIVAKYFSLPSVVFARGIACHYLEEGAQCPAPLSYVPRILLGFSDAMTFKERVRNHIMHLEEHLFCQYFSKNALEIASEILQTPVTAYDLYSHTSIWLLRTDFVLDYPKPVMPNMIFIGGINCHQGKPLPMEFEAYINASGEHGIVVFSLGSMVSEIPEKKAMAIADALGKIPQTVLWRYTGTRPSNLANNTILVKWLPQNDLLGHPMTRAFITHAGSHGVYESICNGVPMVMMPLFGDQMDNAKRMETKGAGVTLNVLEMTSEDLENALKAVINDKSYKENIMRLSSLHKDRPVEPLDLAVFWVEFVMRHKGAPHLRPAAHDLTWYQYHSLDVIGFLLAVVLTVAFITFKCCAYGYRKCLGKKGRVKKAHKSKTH

UGT1A9 = target: T2, UGT1A9 (Homo sapiens, UniProt O60656); assay: Inhibition of UGT1A9; assay type: in vitro ADME
T2 sequence (O60656 26-530): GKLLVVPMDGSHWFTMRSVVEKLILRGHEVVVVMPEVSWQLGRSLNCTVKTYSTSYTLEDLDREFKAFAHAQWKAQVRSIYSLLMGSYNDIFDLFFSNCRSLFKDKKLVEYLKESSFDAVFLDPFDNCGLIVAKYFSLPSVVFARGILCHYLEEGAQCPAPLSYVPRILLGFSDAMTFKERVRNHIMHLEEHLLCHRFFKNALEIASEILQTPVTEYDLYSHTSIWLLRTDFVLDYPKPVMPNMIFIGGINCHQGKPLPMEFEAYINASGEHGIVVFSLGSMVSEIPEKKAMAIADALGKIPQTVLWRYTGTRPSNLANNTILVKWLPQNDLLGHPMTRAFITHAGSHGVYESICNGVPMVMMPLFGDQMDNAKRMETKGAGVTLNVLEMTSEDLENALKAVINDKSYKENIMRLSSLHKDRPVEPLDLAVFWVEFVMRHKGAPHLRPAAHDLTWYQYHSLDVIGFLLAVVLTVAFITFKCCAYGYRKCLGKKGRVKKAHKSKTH

CYP3A4 = CYP3A4 (Homo sapiens, UniProt P08684); assay: Inhibition of CYP3A4; assay type: in vitro ADME; conditions: isobavachin 1, 10, 100 μM; substrate nifedipine (40 μM)
Chain of CYP3A4 (P08684 whole entry): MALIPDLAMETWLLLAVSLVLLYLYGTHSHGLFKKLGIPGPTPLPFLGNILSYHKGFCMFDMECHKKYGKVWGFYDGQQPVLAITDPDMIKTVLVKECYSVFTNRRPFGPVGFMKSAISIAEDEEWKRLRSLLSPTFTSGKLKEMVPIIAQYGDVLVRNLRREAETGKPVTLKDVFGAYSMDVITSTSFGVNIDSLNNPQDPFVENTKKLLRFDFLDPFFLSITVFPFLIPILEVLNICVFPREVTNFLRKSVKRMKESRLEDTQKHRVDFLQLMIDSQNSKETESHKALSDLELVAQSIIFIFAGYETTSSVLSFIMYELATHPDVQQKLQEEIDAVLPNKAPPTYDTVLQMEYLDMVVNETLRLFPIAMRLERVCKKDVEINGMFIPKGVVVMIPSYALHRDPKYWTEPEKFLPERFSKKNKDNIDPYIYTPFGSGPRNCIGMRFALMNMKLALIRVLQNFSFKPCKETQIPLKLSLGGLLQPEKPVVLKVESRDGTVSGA
In short: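 Recombinant human CYPs (CYP1A2 and 3A4 at 0.05 mg/ml; CYP2C8 and 2E1 at 0.1 mg/ml) with probe substrate in Tris-HCl 50 mM pH 7.4, MgCl2 5 mM and NADPH 1 mM at 37 °C for 60 min. Run without (control) or with test compound at 1, 10 or 100 μM. Acetonitrile stop; metabolite by UHPLC-TQD-MS; activity versus control, triplicate.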

UGT1A6 = target: T3, UGT1A6 (Homo sapiens, UniProt P19224); assay: Glucuronidation of isobavachin by recombinant UGT1A6, enzyme kinetics; assay type: in vitro ADME; conditions: substrate inhibition constant, substrate inhibition model
T3 sequence (P19224 27-532): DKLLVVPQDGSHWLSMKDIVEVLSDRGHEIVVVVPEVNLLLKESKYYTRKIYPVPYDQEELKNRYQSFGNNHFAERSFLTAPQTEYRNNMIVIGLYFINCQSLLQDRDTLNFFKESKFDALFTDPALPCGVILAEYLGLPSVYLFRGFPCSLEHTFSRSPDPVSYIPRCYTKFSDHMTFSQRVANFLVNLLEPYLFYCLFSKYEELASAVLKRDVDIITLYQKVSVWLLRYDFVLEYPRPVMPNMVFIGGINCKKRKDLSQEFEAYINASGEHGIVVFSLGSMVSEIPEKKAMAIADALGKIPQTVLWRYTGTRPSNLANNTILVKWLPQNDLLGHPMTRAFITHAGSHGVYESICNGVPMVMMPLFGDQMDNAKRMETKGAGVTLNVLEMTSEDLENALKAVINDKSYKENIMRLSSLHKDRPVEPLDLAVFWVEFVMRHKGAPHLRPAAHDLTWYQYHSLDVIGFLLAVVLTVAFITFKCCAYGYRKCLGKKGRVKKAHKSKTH

[3] = Glucuronidation of isobavachin by pooled HLM, enzyme kinetics; assay type: in vitro ADME, human
[4] = formation of G2, substrate inhibition model
[5] = based on the smallest AIC and SC values

Chain of CYP2C9 (P11712 whole entry): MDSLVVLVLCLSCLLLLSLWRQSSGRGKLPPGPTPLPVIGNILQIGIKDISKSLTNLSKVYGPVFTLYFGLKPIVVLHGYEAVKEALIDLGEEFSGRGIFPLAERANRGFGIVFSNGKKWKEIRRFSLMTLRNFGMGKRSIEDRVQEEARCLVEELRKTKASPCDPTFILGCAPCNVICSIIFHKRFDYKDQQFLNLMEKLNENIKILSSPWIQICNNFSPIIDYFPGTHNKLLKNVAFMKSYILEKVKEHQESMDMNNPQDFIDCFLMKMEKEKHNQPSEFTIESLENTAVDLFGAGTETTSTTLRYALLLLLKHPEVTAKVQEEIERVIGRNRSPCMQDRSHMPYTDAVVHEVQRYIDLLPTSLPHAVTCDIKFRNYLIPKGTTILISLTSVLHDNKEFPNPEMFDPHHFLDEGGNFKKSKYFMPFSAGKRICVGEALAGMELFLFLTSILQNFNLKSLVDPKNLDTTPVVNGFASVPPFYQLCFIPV
Chain of CYP2C19 (P33261 whole entry): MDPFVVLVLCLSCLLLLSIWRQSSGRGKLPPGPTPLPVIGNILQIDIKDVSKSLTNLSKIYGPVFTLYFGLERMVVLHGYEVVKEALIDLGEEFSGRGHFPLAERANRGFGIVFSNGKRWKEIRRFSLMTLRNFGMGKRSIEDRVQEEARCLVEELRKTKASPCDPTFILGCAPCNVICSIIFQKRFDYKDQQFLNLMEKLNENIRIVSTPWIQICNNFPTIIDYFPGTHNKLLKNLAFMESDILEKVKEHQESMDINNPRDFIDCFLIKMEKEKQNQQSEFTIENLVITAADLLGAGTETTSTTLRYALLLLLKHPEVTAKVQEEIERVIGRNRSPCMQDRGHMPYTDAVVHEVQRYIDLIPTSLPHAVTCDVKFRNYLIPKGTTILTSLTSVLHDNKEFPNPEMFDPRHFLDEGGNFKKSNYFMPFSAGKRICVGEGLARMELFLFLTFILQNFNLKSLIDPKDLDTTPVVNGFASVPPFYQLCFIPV

SMILES: CC(C)=CCc1c(O)ccc2c1O[C@H](c1ccc(O)cc1)CC2=O [isobavachin]
- CLint (CLmax) ([1]; formation of G1, Michaelis–Menten model): 144.94 ± 11.20 μl/min per mg
- CLint (CLmax) [1, 4]: 29.60 ± 9.00 μl/min per mg
- exposure [2]: about 13.2 nM
- IC50 (CYP2C9): 0.04 ± 0.005 µM
- residual activities (CYP2C9; 10 μM isobavachin): 1.04 % of the negative control
- Ki (CYP2C9; substrate tolbutamide, mixed-type model (not selected)): 0.27 ± 0.1 µM
- Ki (CYP2C9; substrate tolbutamide, non-competitive model (selected, smallest AIC and SC)): 0.22 ± 0.02 µM
- Inhibition type (CYP2C9; [5]): non-competitive inhibition mode
- α (CYP2C9; substrate tolbutamide, mixed-type model): 0.70 ± 0.49
- IC50 (CYP2C19): 0.27 ± 0.07 µM
- residual activities (CYP2C19; 10 μM isobavachin): 0 % of the negative control
- Ki (CYP2C19; substrate mephenytoin, competitive model (selected, smallest AIC and SC)): 1.55 µM
- Ki (CYP2C19; substrate mephenytoin, mixed-type model (not selected)): 1.55 ± 0.53 µM
- Ki (CYP2C19; substrate mephenytoin, non-competitive model (not selected)): 3.34 ± 0.49 µM
- Inhibition type (CYP2C19; [5]): competitive inhibition
- α (CYP2C19; substrate mephenytoin, mixed-type model): >>1
- Ki (UGT1A8; substrate inhibition constant): 17.04 ± 3.36 µM
- CLint (CLmax) (UGT1A8): 46.30 ± 11.05 μl/min per mg
- Vmax (UGT1A8): 1607.00 ± 241.00 pmol/min per mg
- IC50 (UGT1A9): 1.21 ± 0.3 µM
- residual activities (UGT1A9; 10 μM isobavachin): 16.51 % of the negative control
- Ki (UGT1A9; substrate propofol, competitive model (not selected)): 0.2 ± 0.03 µM
- Ki (UGT1A9; substrate propofol, mixed-type model (not selected)): 0.43 ± 0.14 µM
- Ki (UGT1A9; substrate propofol, non-competitive model (selected, smallest AIC and SC)): 0.44 ± 0.04 µM
- Inhibition type (UGT1A9; [5]): non-competitive inhibition mode
- α (UGT1A9; substrate propofol, mixed-type model): 1.05 ± 0.70
- inhibitory effects (CYP3A4): negligible or weak
- Ki (UGT1A6; formation of G1): 21.97 ± 5.84 µM
- Ki (UGT1A6; formation of G2): 12.71 ± 2.60 µM
- CLint (CLmax) ([3]; formation of G1, Hill equation (CLmax)): 148.79 ± 9.36 μl/min per mg
- CLint (CLmax) [3, 4]: 21.82 ± 4.35 μl/min per mg
